Here are results for four compounds from ChEMBL document CHEMBL4834412, “2,4,5-Trisubstituted Pyrimidines as Potent HIV-1 NNRTIs: Rational Design, Synthesis, Activity Evaluation, and Crystallographic Studies” (J Med Chem, 2021).

A value given as a limit tells only on which side of the number the result lay.

Test system in one data set: not listed separately
Put plainly: Tmax in Sprague-Dawley rat at 2 mg/kg, iv. In kind it is ADME, organism-based. Conditions: in vivo. An outline of the steps:
(§1)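 Sprague Dawley rats given a single 2 mg/kg intravenous or 20 mg/kg oral dose. Plasma concentration–time profiles followed. PK parameters reported as mean ± SD, n = 3.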
In general, Tmax refers to the time at which the peak concentration occurs. On to `Cc1cc(C#N)cc(C)c1Oc1nc(NC2CCN(Cc3ccc(C(N)=O)cc3)CC2)ncc1-c1ccncc1`, for which the time to peak (Tmax) turned out to be 19.8 min.

In a further data set the test system is Human immunodeficiency virus 1. Put plainly: Antiviral activity against NNRTI-resistant HIV-1 RES056 harboring RT K103N/Y181C mutant infected in human MT4 cells assessed as protection against virus-induced cytopathogenicity after 5 days by MTT assay. In kind it is functional, organism-based. Conditions: Human immunodeficiency virus 1, RES056, MT4, 120 h. (Protection from cytopathic effect is a common read-out in antiviral testing.)
Usually EC50 stands for the midpoint of the concentration-response curve. On to `Cc1cc(C#N)cc(C)c1Oc1nc(NC2CCN(Cc3ccc(S(N)(=O)=O)cc3)CC2)ncc1-c1cccs1`, for which the EC50 amounted to 103 nM.

As to `Cc1cc(C#N)cc(C)c1Oc1nc(NC2CCN(Cc3ccc(S(C)(=O)=O)cc3)CC2)ncc1-c1ccncc1`, the EC50 turned out to be 244 nM.

As for `Cc1cc(/C=C/C#N)cc(C)c1Oc1nc(NC2CCN(Cc3ccc(C(N)=O)cc3)CC2)ncc1-c1ccncc1`, the EC50 was 23.3 nM.

In the case of `Cc1cc(C#N)cc(C)c1Oc1nc(NC2CCN(Cc3ccc(C(N)=O)cc3)CC2)ncc1-c1ccncc1`, the EC50 was 24.4 nM.

In a further data set the test system is Human immunodeficiency virus 1. Put plainly: Antiviral activity against HIV-1 harboring RT F227L/V106A mutant infected in human MT4 cells assessed as protection against virus-induced cytopathogenicity after 5 days by MTT assay. The data set is classed as functional, organism-based. Conditions: Human immunodeficiency virus 1, MT4, 120 h.
For `Cc1cc(C#N)cc(C)c1Oc1nc(NC2CCN(Cc3ccc(S(N)(=O)=O)cc3)CC2)ncc1-c1cccs1`, the concentration for a half-maximal effect (EC50) is 30.2 nM.

Take `Cc1cc(C#N)cc(C)c1Oc1nc(NC2CCN(Cc3ccc(S(C)(=O)=O)cc3)CC2)ncc1-c1ccncc1`: the half-maximal effective concentration (EC50) is 79.4 nM.

Take `Cc1cc(/C=C/C#N)cc(C)c1Oc1nc(NC2CCN(Cc3ccc(C(N)=O)cc3)CC2)ncc1-c1ccncc1`: the EC50 was 35.5 nM.

For the compound `Cc1cc(C#N)cc(C)c1Oc1nc(NC2CCN(Cc3ccc(C(N)=O)cc3)CC2)ncc1-c1ccncc1`, the concentration giving a half-maximal response (EC50) came out at 10.4 nM.

Test system in another data set: not listed separately
Put plainly: Tmax in Sprague-Dawley rat at 20 mg/kg, po. In kind it is ADME, organism-based. Conditions: in vivo. An outline of the steps:
as §1
In the case of `Cc1cc(C#N)cc(C)c1Oc1nc(NC2CCN(Cc3ccc(C(N)=O)cc3)CC2)ncc1-c1ccncc1`, the time to peak (Tmax) turned out to be 60 min.

Another data set concerns Human immunodeficiency virus 1. Put plainly: Antiviral activity against HIV-1 harboring RT E138K mutant infected in human MT4 cells assessed as protection against virus-induced cytopathogenicity after 5 days by MTT assay. In kind it is functional, organism-based. The conditions noted are these: Human immunodeficiency virus 1, MT4, 120 h.
As to `Cc1cc(C#N)cc(C)c1Oc1nc(NC2CCN(Cc3ccc(S(N)(=O)=O)cc3)CC2)ncc1-c1cccs1`, the concentration giving a half-maximal response (EC50) is 7.71 nM.

Consider `Cc1cc(C#N)cc(C)c1Oc1nc(NC2CCN(Cc3ccc(S(C)(=O)=O)cc3)CC2)ncc1-c1ccncc1`, for which the EC50 was 9.19 nM.

As for `Cc1cc(/C=C/C#N)cc(C)c1Oc1nc(NC2CCN(Cc3ccc(C(N)=O)cc3)CC2)ncc1-c1ccncc1`, the half-maximal effective concentration (EC50) worked out at 8.66 nM.

As to `Cc1cc(C#N)cc(C)c1Oc1nc(NC2CCN(Cc3ccc(C(N)=O)cc3)CC2)ncc1-c1ccncc1`, the EC50 was 10.9 nM.

Test system in the next data set: not listed separately
Put plainly: Acute toxicity in Kunming mouse assessed as toxic symptoms at 2000 mg/kg, po single dose measured up to 2 weeks. The data set is classed as organism-based. Conditions: in vivo, 336 h. Put shortly:
(§2)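 Kunming mice, 20 total, randomly split into two groups: vehicle control (0 mg/kg) or single oral 2000 mg/kg dose on day 1. Animals observed for toxic symptoms and mortality over the following two weeks; body weight tracked and expressed as relative change.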
Take `Cc1cc(C#N)cc(C)c1Oc1nc(NC2CCN(Cc3ccc(C(N)=O)cc3)CC2)ncc1-c1ccncc1`: the Activity result is “Non-Toxic”.

A further data set deals with Human immunodeficiency virus 1. Put plainly: Antiviral activity against HIV-1 harboring RT L100I mutant infected in human MT4 cells assessed as protection against virus-induced cytopathogenicity after 5 days by MTT assay. The conditions noted are these: Human immunodeficiency virus 1, MT4, 120 h. The data set is classed as functional, organism-based.
`Cc1cc(C#N)cc(C)c1Oc1nc(NC2CCN(Cc3ccc(S(N)(=O)=O)cc3)CC2)ncc1-c1cccs1`: the EC50 turned out to be 5.92 nM.

As to `Cc1cc(C#N)cc(C)c1Oc1nc(NC2CCN(Cc3ccc(S(C)(=O)=O)cc3)CC2)ncc1-c1ccncc1`, the concentration for a half-maximal effect (EC50) came out at 17.4 nM.

For the compound `Cc1cc(/C=C/C#N)cc(C)c1Oc1nc(NC2CCN(Cc3ccc(C(N)=O)cc3)CC2)ncc1-c1ccncc1`, the 50% effective concentration (EC50) came out at 5.62 nM.

Turning to `Cc1cc(C#N)cc(C)c1Oc1nc(NC2CCN(Cc3ccc(C(N)=O)cc3)CC2)ncc1-c1ccncc1`, the EC50 was 4.26 nM.

Test system in a further data set: not listed separately
Put plainly: Acute toxicity in Kunming mouse assessed as body weight change at 2000 mg/kg, po single dose measured up to 2 weeks. In kind it is organism-based. The conditions noted are these: in vivo, 336 h. Put shortly: as §2
As to `Cc1cc(C#N)cc(C)c1Oc1nc(NC2CCN(Cc3ccc(C(N)=O)cc3)CC2)ncc1-c1ccncc1`, the Activity entry was “Non-Toxic”.

The test system of a further data set is Human immunodeficiency virus 2. Put plainly: Antiviral activity against HIV-2 ROD infected in human MT4 cells assessed as protection against virus-induced cytopathogenicity after 5 days by MTT assay. Conditions: Human immunodeficiency virus 2, ROD, MT4, 120 h.
Consider `Cc1cc(C#N)cc(C)c1Oc1nc(NC2CCN(Cc3ccc(S(N)(=O)=O)cc3)CC2)ncc1-c1cccs1`, for which the EC50 is at least 33400 nM.

Consider `Cc1cc(C#N)cc(C)c1Oc1nc(NC2CCN(Cc3ccc(C(N)=O)cc3)CC2)ncc1-c1ccncc1`, for which the half-maximal effective concentration (EC50) was over 36000 nM.

Another data set has as its system Human immunodeficiency virus 1. Put plainly: Antiviral activity against HIV-1 strain IIIB infected in human MT4 cells assessed as protection against virus-induced cytopathicity after 5 days by MTT assay. The conditions noted are these: Human immunodeficiency virus 1, IIIB, MT4, 120 h. In kind it is functional, organism-based.
`Cc1cc(C#N)cc(C)c1Oc1nc(NC2CCN(Cc3ccc(S(N)(=O)=O)cc3)CC2)ncc1-c1cccs1`: the EC50 stood at 4.57 nM.

For `Cc1cc(C#N)cc(C)c1Oc1nc(NC2CCN(Cc3ccc(S(C)(=O)=O)cc3)CC2)ncc1-c1ccncc1`, the concentration for a half-maximal effect (EC50) is 5.93 nM.

As to `Cc1cc(/C=C/C#N)cc(C)c1Oc1nc(NC2CCN(Cc3ccc(C(N)=O)cc3)CC2)ncc1-c1ccncc1`, the EC50 is 4.19 nM.

`Cc1cc(C#N)cc(C)c1Oc1nc(NC2CCN(Cc3ccc(C(N)=O)cc3)CC2)ncc1-c1ccncc1`: the EC50 is 3.75 nM.

Test system in the next data set: not listed separately
Put plainly: Acute toxicity in Kunming mouse assessed as mortality at 2000 mg/kg, po single dose measured up to 2 weeks. In kind it is organism-based. Conditions: in vivo, 336 h. Put shortly:
as §2
As for `Cc1cc(C#N)cc(C)c1Oc1nc(NC2CCN(Cc3ccc(C(N)=O)cc3)CC2)ncc1-c1ccncc1`, the Activity result is “Non-Toxic”.

The subject of a further data set is Human immunodeficiency virus 1. Put plainly: Antiviral activity against HIV-1 harboring RT Y181C mutant infected in human MT4 cells assessed as protection against virus-induced cytopathogenicity after 5 days by MTT assay. The data set is classed as functional, organism-based. The conditions noted are these: Human immunodeficiency virus 1, MT4, 120 h.
In the case of `Cc1cc(C#N)cc(C)c1Oc1nc(NC2CCN(Cc3ccc(S(N)(=O)=O)cc3)CC2)ncc1-c1cccs1`, the EC50 is 10.7 nM.

On to `Cc1cc(C#N)cc(C)c1Oc1nc(NC2CCN(Cc3ccc(S(C)(=O)=O)cc3)CC2)ncc1-c1ccncc1`, for which the EC50 turned out to be 10.8 nM.

As for `Cc1cc(/C=C/C#N)cc(C)c1Oc1nc(NC2CCN(Cc3ccc(C(N)=O)cc3)CC2)ncc1-c1ccncc1`, the half-maximal effective concentration (EC50) stood at 7.14 nM.

In the case of `Cc1cc(C#N)cc(C)c1Oc1nc(NC2CCN(Cc3ccc(C(N)=O)cc3)CC2)ncc1-c1ccncc1`, the EC50 came to 6.79 nM.

Another data set deals with Human immunodeficiency virus 1. Put plainly: Antiviral activity against HIV-1 harboring RT K103N mutant infected in human MT4 cells assessed as protection against virus-induced cytopathogenicity after 5 days by MTT assay. The data set is classed as functional, organism-based. Conditions: Human immunodeficiency virus 1, MT4, 120 h.
Regarding `Cc1cc(C#N)cc(C)c1Oc1nc(NC2CCN(Cc3ccc(S(N)(=O)=O)cc3)CC2)ncc1-c1cccs1`, the 50% effective concentration (EC50) was 5.39 nM.

For the compound `Cc1cc(C#N)cc(C)c1Oc1nc(NC2CCN(Cc3ccc(S(C)(=O)=O)cc3)CC2)ncc1-c1ccncc1`, the EC50 stood at 4.4 nM.

On to `Cc1cc(/C=C/C#N)cc(C)c1Oc1nc(NC2CCN(Cc3ccc(C(N)=O)cc3)CC2)ncc1-c1ccncc1`, for which the EC50 worked out at 3.84 nM.

As for `Cc1cc(C#N)cc(C)c1Oc1nc(NC2CCN(Cc3ccc(C(N)=O)cc3)CC2)ncc1-c1ccncc1`, the concentration giving a half-maximal response (EC50) turned out to be 3.79 nM.

The test system of a further data set is Human immunodeficiency virus 1. Put plainly: Antiviral activity against HIV-1 harboring RT Y188L mutant infected in human MT4 cells assessed as protection against virus-induced cytopathogenicity after 5 days by MTT assay. The data set is classed as functional, organism-based. The conditions noted are these: Human immunodeficiency virus 1, MT4, 120 h.
With `Cc1cc(C#N)cc(C)c1Oc1nc(NC2CCN(Cc3ccc(S(N)(=O)=O)cc3)CC2)ncc1-c1cccs1`, the concentration giving a half-maximal response (EC50) was found to be 9.31 nM.

In the case of `Cc1cc(C#N)cc(C)c1Oc1nc(NC2CCN(Cc3ccc(S(C)(=O)=O)cc3)CC2)ncc1-c1ccncc1`, the EC50 came to 18.5 nM.

As to `Cc1cc(/C=C/C#N)cc(C)c1Oc1nc(NC2CCN(Cc3ccc(C(N)=O)cc3)CC2)ncc1-c1ccncc1`, the concentration for a half-maximal effect (EC50) was determined as 23 nM.

Regarding `Cc1cc(C#N)cc(C)c1Oc1nc(NC2CCN(Cc3ccc(C(N)=O)cc3)CC2)ncc1-c1ccncc1`, the half-maximal effective concentration (EC50) stood at 6.79 nM.
